Most compounds without a hit are left out; they make up all but 4.6% or so of the library.
TAAR1 agonist – human TAAR1 agonism | Q96RJ0 | CHO RD-HGA16 TAAR1, Fluo-8 calcium fluorescence; vehicle wells 0%, saturating PEA agonist 100% | activation, % at 3 µM | 360,000 tested, 0.99% active;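 active = activation above the mean activation of all test compounds in the run plus 3 SD, cut at about 38% in these data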
Target sequence (Q96RJ0 whole entry, looked up): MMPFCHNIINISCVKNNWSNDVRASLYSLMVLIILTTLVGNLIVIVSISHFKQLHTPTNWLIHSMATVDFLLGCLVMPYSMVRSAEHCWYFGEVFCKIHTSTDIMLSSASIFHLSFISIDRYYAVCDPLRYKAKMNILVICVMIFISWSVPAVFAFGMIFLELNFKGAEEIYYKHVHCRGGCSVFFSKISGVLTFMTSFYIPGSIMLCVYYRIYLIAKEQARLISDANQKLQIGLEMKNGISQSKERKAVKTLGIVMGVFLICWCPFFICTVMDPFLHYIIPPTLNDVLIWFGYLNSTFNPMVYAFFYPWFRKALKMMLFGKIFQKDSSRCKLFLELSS
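Repeats: no replicates (n 1) | Material: CHO-derived RD-HGA16 cells with stable Gα16 and human TAAR1 | Technique: Kinetic Fluo-8 calcium fluorescence | Schedule: 17-24 h seeding, 75 min 37 °C dye, 30 min RT | Evaluation: % activation from peak over basal fluorescence ratio, DMSO-to-PEA scaled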
GPR7 antagonist – human neuropeptides B/W receptor 1 antagonism; P48145; GPR7-expressing cells, fluorescence antagonist assay; inhibition, % at 4.4 µM; 290,000 tested, 1.1% active; AID 1861; in the data active = inhibition above about 16%, passing the limit was not always enough;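 note: cells stimulated with the agonist NPW; 0% = agonist with vehicle and 100% = vehicle without agonist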
Target sequence (P48145 whole entry, looked up): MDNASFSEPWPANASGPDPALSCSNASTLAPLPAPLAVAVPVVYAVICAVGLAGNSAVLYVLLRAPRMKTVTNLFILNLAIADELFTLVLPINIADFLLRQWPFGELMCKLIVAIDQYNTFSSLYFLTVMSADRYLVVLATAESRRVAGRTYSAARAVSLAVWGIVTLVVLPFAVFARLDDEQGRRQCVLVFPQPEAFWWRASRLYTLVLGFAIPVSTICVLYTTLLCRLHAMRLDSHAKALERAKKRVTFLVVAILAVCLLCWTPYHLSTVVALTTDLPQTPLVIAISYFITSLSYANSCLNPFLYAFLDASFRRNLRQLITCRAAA
OX1R antag-1 – blocks the human orexin 1 receptor. 330,000 tested, 0.43% active. CHO/OX1R cells, Fluo-8 calcium fluorescence, orexin A. O43613. inhibition, % at 5 µM. AID 434989;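 active = inhibition above its plate's threshold, mean inhibition of all tested compounds on the plate plus 3 SD, cut at about 37% in these data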;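 note: 0% = orexin A challenge wells and 100% = SB-334867-A antagonist wells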
TAAR1 antag – antagonists of human TAAR1; inhibition, % at 3 µM; Q96RJ0; 360,000 tested, 1.5% active; CHO RD-HGA16 TAAR1, Fluo-8 calcium fluorescence, antagonist;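 active = inhibition above a per-plate cutoff, the mean inhibition of test compounds on that plate plus 3 SD, cut at about 49% in these data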;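 note: 0% = DMSO plus EC80 beta-PEA response and 100% = DMSO alone without agonist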
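System: CHO RD-HGA16 cells bearing hTAAR1. Reagent: EC80 β-phenethylamine stimulus. Schedule: seeding 17-24 h prior, 75-min 37 °C, 30-min RT dye loading. Signal: Fluo-8 intracellular calcium dye fluorescence, real-time kinetic reads. Read-out: % inhibition from peak post-agonist over basal fluorescence ratio. Benchmarks: vehicle wells and EC80 agonist wells. Replicates: n of 1.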
OX1R antag-2 – OX1R (human) antagonism; AID 485270; OX1R-expressing cells, FRET antagonist read-out; O43613; 330,000 tested, 1.8% active; inhibition, % at 6.6 µM; in the data active = inhibition mostly above about 38%, no sharp cut-off; inactive = mostly below about 40%;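 note: 0% = agonist challenge alone and 100% = reference antagonist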
CHO parental Ca – counter-screen for OX1R antagonists: effect in parental CHO cells | inhibition, % at 5.6 µM | 330,000 tested, 0.63% active | parental CHO-K1, ATP-induced calcium, Fluo-8 fluorescence | AID 463079;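 active = inhibition above that plate's mean sample inhibition plus 3 SD, cut at about 26% in these data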;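 note: 0% = ATP-challenged DMSO wells and 100% = DMSO wells without ATP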
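Material: parental CHO cells / Compound: single nominal dose of 5.6 µM per compound / Signal: Fluo-8 fluorescence / Replicates: singlicate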
* hit, by the source's call; x = no result shown.

SMILES	TAAR1 agonist	GPR7 antagonist	OX1R antag-1	TAAR1 antag	OX1R antag-2	CHO parental Ca
O=[N+]([O-])c1cc(/C=N\O)ccc1Oc1ccc(F)cc1	-3	16*	-2	19	14	-2
Cc1nc(-c2ccc(F)cc2)c(CC(=O)N2CCN(S(=O)(=O)c3ccccc3Br)CC2)s1	1	-4	-36	13	29	-25
COc1ccccc1-c1oc2ccccc2c1C#CC1(O)CCCCC1	8	x	-10	13	7	-34
CCN(CC)CCC=C(c1cccs1)c1cccs1	2	x	x	-24	x	x
COCCOc1cc(NCc2ccccc2)c2ncn(C(C)C)c2c1	12	x	-29	-5	20	-16
CCOc1ccccc1CNS(=O)(=O)c1ccc2[nH]c(=O)sc2c1	16	21*	-6	12	20	-3
CC(C)CN(C(=O)COC(=O)c1ccccc1NCc1ccco1)c1c(N)n(Cc2ccccc2)c(=O)[nH]c1=O	1	x	13	-1	75*	-19
O=C(CSc1cccc[n+]1[O-])Nc1cc([N+](=O)[O-])ccc1Cl	0	-13	-23	-5	43*	-2
O=C(COc1ccccc1)Nc1ccncc1	1	16	-11	21	6	16
C/C(=C1/C(=O)N(c2ccc([N+](=O)[O-])cc2)N=C1c1ccccc1)N(C)C	x	3	18	x	42*	20
COc1ccccc1C(=O)Nc1nc(-c2ccc3c(c2)OCCO3)cs1	7	-13	-43	11	47*	-11
O=C(CSc1ccccc1)Nc1ccc(Cl)c(S(=O)(=O)N2CCOCC2)c1	7	x	12	13	40*	-10
COC(=O)[C@@]12C[C@@H](CC(=O)NCc3ccc(C)o3)C(=O)N(Cc3ccccc3)C1=CCC(C)(C)C2	-2	x	x	-15	x	x
O=C(O)c1ccccc1-c1c2cc(I)c(=O)c(I)c-2oc2c(I)c(O)c(I)cc12	136*	x	79*	83*	38	78*
Cn1cc(C=O)c2cc(F)ccc21	3	4	-10	-7	12	-3
CC(=O)N1C[C@@H](CO)[C@@H](N(C)C(=O)Nc2cccc3ccccc23)C[C@H]1c1ccccc1	0	x	x	1	x	x
O=c1c2cc(F)ccc2sn1-c1ccccc1	60*	x	46	57*	29	72*
Fc1ccc2[nH]c3c(NCc4ccccc4)ncnc3c2c1	13	28	3	16	59*	70*
CCOC(COC(=O)c1ccccc1C(=O)O)c1ccccc1 (stereo unspecified)	0	x	x	-7	x	x
FC(F)(F)c1ccc2c(c1)nc1n2CCCC1	4	-7	-24	22	25	-11
O=C(C1CC(=O)N(c2ccc(F)c(Cl)c2)C1)N1CCOCC1 (stereo unspecified)	1	x	x	10	x	x
O=C(NCCc1cccs1)C12CN(Cc3ccccc3)CC1C(c1cccc([N+](=O)[O-])c1)=NO2 (stereo unspecified)	40*	1	-10	0	13	-6
CC(C)(C)c1ccccc1NC(=O)Nc1nc(C(N)c2ccccc2Cl)cs1 (stereo unspecified)	44*	x	x	2	x	x
CCCC(=O)OCCNc1cc(Sc2nc3ccccc3[nH]2)c2nonc2c1[N+](=O)[O-]	0	25*	13	28	65*	38*
CC(C)N(C)c1ncnc2c1ncn2[C@H]1CN(Cc2ccc(F)cc2)C[C@@H](CO)O1	1	x	x	-23	x	x
SMILES	TAAR1 agonist	GPR7 antagonist	OX1R antag-1	TAAR1 antag	OX1R antag-2	CHO parental Ca
Nc1nnc(SCC(=O)OCC(=O)Nc2ccc(Br)cc2F)s1	11	-15	8	-4	2	-5
Cc1ccc(NC(=O)CC(C)c2ccccc2)cc1S(=O)(=O)N1CCOCC1 (stereo unspecified)	6	x	4	-3	37*	-12
Nc1ncnc(N2CCOCC2)n1	0	x	x	-13	x	x
C=CCN1CC(COc2ccc(OC)cc2)OCCS1(=O)=O (stereo unspecified)	1	x	x	-8	x	x
Cc1ccc2cccc(OCC(=O)N3CC(C)CC(C)C3)c2n1 (stereo unspecified)	10	17*	-24	5	16	-10
CC(C)CC(NC(=O)c1ccc(Cl)cc1)C(=O)OCC(=O)c1ccc2c(c1)NC(=O)CO2 (stereo unspecified)	1	-4	65*	-1	42	63*
COc1ccc2[nH]c(=O)c(CN(Cc3cccs3)S(=O)(=O)c3cccc4nsnc34)cc2c1	21	-10	-23	53*	13	-14
OCCNc1ncnc2c1nnn2Cc1ccccc1	2	5	x	-17	x	x
Cc1cc(N2CCN(CC(C)(C)O)C[C@@H]2C)ccc1N1CCN(Cc2ccccc2)[C@@H](C)C1	2	x	x	-36	x	x
CN(C)c1ccc(Sc2ccc3nc(N)nc(N)c3c2)cc1	44*	x	x	12	x	x
Cc1cccc(C(=O)NC(=S)NNC(=O)c2ccccc2Cl)c1	148*	3	2	107*	-6	-4
C[C@H](CO)N1C[C@H](C)[C@@H](CN(C)C(=O)Nc2ccnc(N3CCOCC3)c2)OCc2cn(nn2)CCCC1=O	6	x	x	-3	x	x
O=C(Nc1cc(C(F)(F)F)ccc1N1CCOCC1)C1Cc2ccccc2CN1C(=O)c1ccco1 (stereo unspecified)	-2	40*	-19	7	17	-18
CCOC(=O)c1ccc(NC(=O)c2nc[nH]c2C(=O)N(C)Cc2ccccc2)cc1	6	x	-7	48	57*	-18
Cc1cccc(CCNC(=O)CCc2nc(-c3ccccc3F)no2)c1	17	17	-3	-8	15	-16
COc1cccc(NC(=O)c2cc3ccccc3o/c2=N\O)c1	7	0	-24	25	24	-11
CCCCN1C(=O)C2(NNc3ccccc3O2)c2ccccc21 (stereo unspecified)	10	10	37*	21	3	31
CC(C)c1ccccc1NC(=O)Cn1c(/C=C/c2ccccc2)nc2ccccc21	x	-9	-23	x	9	-15
CSc1nc(N)nc2c1ncn2Cc1ccccc1	3	x	x	-17	x	x
CN(c1cccc(Cl)c1)S(=O)(=O)c1cccc(C(=O)Nc2nc3ccccc3[nH]2)c1	12	6	5	61*	52	-7
Cc1ccc(C2(CCNC(C)c3cccs3)CCOC(C(C)C)C2)cc1 (stereo unspecified)	4	10	x	5	x	x
Cc1nc(SCCc2nc3ccccc3[nH]2)c2oc3ccccc3c2n1	2	x	31	-1	59*	-15
CCc1nc2ccc(C(=O)NC3CCN(Cc4ccccc4)CC3)cn2c1N(CC)Cc1cccc(Br)c1	21	x	x	25	x	x
O=C(CSc1nnc2ccc(-c3cccnc3)nn12)Nc1ccccc1	1	x	-15	-10	40	-11

Screens from PubChem.
